Measured values as given in ChEMBL document CHEMBL1125881, “Synthesis and hypocholesterolemic activity of 6,7-dihydro-4H-pyrazolo[1,5-a]pyrrolo[3,4-d]pyrimidine-5,8-diones, novel inhibitors of acylCoA:cholesterol O-acyltransferase” (J Med Chem, 1991).
Several values for one entry are separate records, joined by “and”; a condition that tells them apart may be missing. Identical values can stand only once.

How the values were obtained:
Rattus norvegicus [1] = species on record: Rattus norvegicus; experiment: (§1) Percent control of serum cholesterol in cholesterol; type: functional; set-up: concentration or dose not given beside the values
Outline: (§2)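 Male Sprague-Dawley rats (100–110 g), groups of 10, fed synthetic diet with 1% cholesterol; compound mixed into diet to give the stated daily dose (mg/kg) for 7 days. Serum from jugular bleed under anesthesia; VLDL+LDL separated from HDL by PEG-8000 precipitation in glycine buffer pH 9; values expressed as % of cholesterol-fed control; one-way design, LSD comparison.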

[2] = target: T1, Sterol O-acyltransferase 1 (Rattus norvegicus, UniProt O70536); experiment: In vitro inhibition of Fu5AH acyl coenzyme A:cholesterol acyltransferase.
T1 sequence (O70536 whole entry): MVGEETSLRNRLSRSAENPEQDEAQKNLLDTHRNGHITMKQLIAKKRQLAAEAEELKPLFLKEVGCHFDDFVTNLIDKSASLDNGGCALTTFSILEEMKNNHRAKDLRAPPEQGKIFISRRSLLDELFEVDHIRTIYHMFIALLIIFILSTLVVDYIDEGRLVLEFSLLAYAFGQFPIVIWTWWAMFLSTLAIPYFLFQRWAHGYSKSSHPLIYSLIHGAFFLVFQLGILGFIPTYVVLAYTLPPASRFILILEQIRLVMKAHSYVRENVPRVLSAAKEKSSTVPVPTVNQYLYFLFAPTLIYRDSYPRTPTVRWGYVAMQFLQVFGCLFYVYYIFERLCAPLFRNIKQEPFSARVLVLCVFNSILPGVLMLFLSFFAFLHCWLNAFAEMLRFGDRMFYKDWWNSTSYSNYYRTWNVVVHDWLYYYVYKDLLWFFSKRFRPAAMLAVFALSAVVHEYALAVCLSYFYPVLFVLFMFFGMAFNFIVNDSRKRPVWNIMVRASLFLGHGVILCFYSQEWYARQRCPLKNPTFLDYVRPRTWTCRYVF

Rattus norvegicus [3] = species on record: Rattus norvegicus; experiment: as §1; type: functional; set-up: concentration or dose not given beside the values; outline: as §2; remark: listed apart in the source
Rattus norvegicus [4] = species on record: Rattus norvegicus; experiment: as §1; type: functional; set-up: concentration or dose not given beside the values; outline: as §2; remark: listed apart in the source
[5] = target: T2, Sterol O-acyltransferase 1 (Rattus norvegicus) (UniProt O70536); experiment: Inhibition of Fu5AH Acyl coenzyme A:cholesterol acyltransferase at the concentration of 10 ug/mL
T2 sequence (whole entry): T1 sequence (O70536 whole entry)

Rattus norvegicus [6] = species on record: Rattus norvegicus; experiment: (§3) The compound was tested for % control of serum cholesterol in cholesterol; type: functional; outline: as §2
Rattus norvegicus [7] = species on record: Rattus norvegicus; experiment: as §3; type: functional; outline: as §2; remark: listed apart in the source
Rattus norvegicus [8] = species on record: Rattus norvegicus; experiment: as §3; type: functional; outline: as §2; remark: listed apart in the source
Rattus norvegicus [9] = species on record: Rattus norvegicus; experiment: as §3; type: functional; outline: as §2; remark: listed apart in the source
Rattus norvegicus [10] = species on record: Rattus norvegicus; experiment: as §3; type: functional; outline: as §2; remark: listed apart in the source
Rattus norvegicus [11] = species on record: Rattus norvegicus; experiment: as §3; type: functional; outline: as §2; remark: listed apart in the source

Row | Structure (SMILES) | IC50 [2] | inhibition [5] | Control (Rattus norvegicus [1]) | Control (Rattus norvegicus [3]) | Control (Rattus norvegicus [4]) | other results
1 | O=C1c2c(c(=O)n3nc(-c4ccccc4)cc3n2Cc2ccccc2)CN1Cc1ccccc1 | 10.5 µM | 90% | 92% | 113% | 105% | –
2 | COc1ccc(CN2Cc3c(n(CC(=O)c4ccccc4)c4cc(-c5ccccc5)nn4c3=O)C2=O)cc1 | – | 10% | – | – | – | –
3 | CCCCCCCC/C=C\CCCCCCCCN1Cc2c(n(CC(=O)c3ccccc3)c3cc(-c4ccccc4)nn3c2=O)C1=O | – | 1% | 86% | 69% | 76% | –
4 | Cn1c2c(c(=O)n3nc(-c4ccccc4)cc13)CN(C1CCCCC1)C2=O | – | 13% | – | – | – | –
5 | CC1CCCC(N2Cc3c(n(CC(=O)c4ccccc4)c4cc(-c5ccccc5)nn4c3=O)C2=O)C1C (stereo unspecified) | 6.67 µM | 79% | 122% | 59% | 89% | Control (Rattus norvegicus [6]): 70%; Control (Rattus norvegicus [7]): 86%; Control (Rattus norvegicus [8]): 83%; Control (Rattus norvegicus [9]): 62%; Control (Rattus norvegicus [10]): 105%; Control (Rattus norvegicus [11]): 109%
6 | CC(c1ccccc1)N1Cc2c(n(CC(=O)c3ccccc3)c3cc(-c4ccccc4)nn3c2=O)C1=O (stereo unspecified) | – | 30% | 92% | 90% | 91% | –
7 | O=C(Cn1c2c(c(=O)n3nc(-c4ccccc4)cc13)CN(Cc1ccccc1)C2=O)c1ccccc1 | 5.48 µM | 70% | 100% | 101% | 100% | –
8 | O=C1c2c(c(=O)n3nc(-c4ccccc4)cc3n2Cc2ccccc2)CN1C[C@H]1CC[C@H](O)CC1 | – | 23% | 90% | 128% | 108% | –
9 | O=C1c2c(c(=O)n3nc(C4CCCCC4)cc3n2Cc2ccccc2)CN1C1CCCCC1 | – | 12% | 111% | 106% | 109% | –
10 | CN1Cc2c(n(Cc3ccccc3)c3cc(-c4ccccc4)nn3c2=O)C1=O | – | 8% | – | – | – | –
11 | O=C1c2c(c(=O)n3nc(-c4ccccc4)cc3n2CC2CCCCC2)CN1C1CCCCC1 | 8.77 µM | 97% | 80% | 144% | 111% | –
12 | COC(=O)c1ccc(C(=O)Cn2c3c(c(=O)n4nc(-c5ccccc5)cc24)CN(C2CCCCC2)C3=O)cc1 | – | 1% | 99% | 116% | 107% | –
13 | O=C1c2c(c(=O)n3nc(-c4ccc(O)cc4)cc3n2Cc2ccccc2)CN1C1CCCCC1 | – | 33% | – | – | – | –
14 | O=C1c2c(c(=O)n3nccc3n2Cc2ccccc2)CN1C1CCCCC1 | – | 25% | – | – | – | –
15 | O=C1c2c(c(=O)n3nc(-c4ccccc4)cc3n2Cc2ccccc2)CN1c1ccccc1 | – | 18% | – | – | – | –
16 | CCCCCCN1Cc2c(n(CC(=O)c3ccccc3)c3cc(-c4ccccc4)nn3c2=O)C1=O | – | 75% | 98% | 86% | 89% | –
17 | CC(C)(C)CC(C)(C)N1Cc2c(n(CC(=O)c3ccccc3)c3cc(-c4ccccc4)nn3c2=O)C1=O | 8.86 µM | 80% | 122% | 96% | 107% | –
18 | CCCCCCCCCCCCN1Cc2c(n(CC(=O)c3ccccc3)c3cc(-c4ccccc4)nn3c2=O)C1=O | – | 39% | 92% | 85% | 91% | –
19 | C=CCOc1ccc(-c2cc3n(Cc4ccccc4)c4c(c(=O)n3n2)CN(C2CCCCC2)C4=O)cc1 | 11.5 µM | 65% | 95% | 98% | 94% | –
20 | O=C1c2c(c(=O)n3ncc(-c4ccccc4)c3n2Cc2ccccc2)CN1C1CCCCC1 | – | 21% | – | – | – | –
21 | O=C(Cn1c2c(c(=O)n3nc(-c4ccccc4)cc13)CN(C1CC3CCC1C3)C2=O)c1ccccc1 (stereo unspecified) | 4.39 µM | 83% | 90% | 63% | 75% | –
22 | CCOc1ccc(-c2cc3n(Cc4ccccc4)c4c(c(=O)n3n2)CN(C2CCCCC2)C4=O)cc1 | – | 75% | 93% | 122% | 110% | –
23 | CCCCCCCCCCCCCCCCOc1ccc(C(=O)Cn2c3c(c(=O)n4nc(-c5ccccc5)cc24)CN(C2CCCCC2)C3=O)cc1 | – | 2% | – | – | – | –
24 | CC(C)CC(C)N1Cc2c(n(CC(=O)c3ccccc3)c3cc(-c4ccccc4)nn3c2=O)C1=O (stereo unspecified) | 6.4 µM | 85% | 89% | 57% | 72% | –
25 | COC(=O)Cn1c2c(c(=O)n3nc(-c4ccccc4)cc13)CN(C1CCCCC1)C2=O | – | 25% | 112% | 109% | 109% | –

Further lines, with some results ahead:

Row | IC50 [2] | inhibition [5] | Structure (SMILES) | Control (Rattus norvegicus [1]) | Control (Rattus norvegicus [3]) | Control (Rattus norvegicus [4]) | other results
26 | – | 19% | O=C(Cn1c2c(c(=O)n3nc(-c4ccccc4)cc13)CN(C1CCCCC1)C2=O)c1ccc2ccccc2c1 | – | – | – | –
27 | – | 52% | COc1ccc(C(=O)Cn2c3c(c(=O)n4nc(-c5ccccc5)cc24)CN(C2CCCCC2)C3=O)cc1 | – | – | – | –
28 | 2.74 µM | 87% | O=C(Cn1c2c(c(=O)n3nc(-c4ccccc4)cc13)CN(C1CCCCC1)C2=O)c1cccc([N+](=O)[O-])c1 | 83% | 126% | 106% | –
29 | – | 31% | O=C1c2c(c(=O)n3nc(-c4ccccc4)cc3n2CS(=O)(=O)c2ccccc2)CN1C1CCCCC1 | – | – | – | –
30 | – | 55% | CC(C(=O)c1ccccc1)n1c2c(c(=O)n3nc(-c4ccccc4)cc13)CN(C1CCCCC1)C2=O (stereo unspecified) | – | – | – | –
31 | – | 66% | O=C1c2c(c(=O)n3nc(-c4ccccc4)cc3n2CC(O)c2ccccc2)CN1C1CCCCC1 (stereo unspecified) | – | – | – | –
32 | – | 28% | CCOC(=O)CCCn1c2c(c(=O)n3nc(-c4ccccc4)cc13)CN(C1CCCCC1)C2=O | – | – | – | –
33 | – | 68% | O=C(Cn1c2c(c(=O)n3nc(-c4ccccc4)cc13)CN(C1CCCCCCC1)C2=O)c1ccccc1 | 100% | 67% | 83% | –
34 | 22.9 µM | 55% | O=C1c2c(c(=O)n3nc(-c4ccccc4)cc3n2CSc2ccccc2)CN1C1CCCCC1 | – | – | – | –
35 | 5.16 µM | 88% | O=C(Cn1c2c(c(=O)n3nc(-c4ccccc4)cc13)CN(C1CCCCC1)C2=O)c1ccc(F)cc1 | 101% | 95% | 98% | –
36 | 13.7 µM | 78% | O=C(CCCn1c2c(c(=O)n3nc(-c4ccccc4)cc13)CN(C1CCCCC1)C2=O)c1ccccc1 | – | – | – | –
37 | 15.5 µM | 75% | O=C1c2c(c(=O)n3nc(-c4ccccc4)cc3n2C/C=C/c2ccccc2)CN1C1CCCCC1 | – | – | – | –
38 | – | 48% | CCCCCCn1c2c(c(=O)n3nc(-c4ccccc4)cc13)CN(C1CCCCC1)C2=O | – | – | – | –
39 | – | 39% | O=C(Cn1c2c(c(=O)n3nc(-c4ccccc4)cc13)CN(C1CCCCCCCCCCC1)C2=O)c1ccccc1 | 92% | 76% | 83% | –
40 | 7.98 µM | 88% | O=C1c2c(c(=O)n3nc(-c4ccccc4)cc3n2Cc2ccccc2)CN1C1CCCCC1 | 97% | 110% | 104% | –
41 | 3.64 µM | 92% | O=C(Cn1c2c(c(=O)n3nc(-c4ccccc4)cc13)CN(C1CCCCC1)C2=O)c1ccccc1 | 128% | 65% | 97% and 88% | Control (Rattus norvegicus [6]): 84%; Control (Rattus norvegicus [8]): 97%; Control (Rattus norvegicus [9]): 75%; Control (Rattus norvegicus [10]): 120%; Control (Rattus norvegicus [11]): 133%
